GalR3 antagonist = blocks the human galanin receptor 3; HEK293 GalR3-CNG cAMP membrane potential fluorescence; galR3 body fused to GalR1 C-terminus; inhibition, % at 3 µM; 360,000 tested, 0.44% active; AID 651719;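 active = inhibition above the screen-wide average plus 3 SD, cut at about 13% in these data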;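 note: forskolin and galanin both at EC90 stimulate the cells; cAMP rise reported by CNG channel membrane potential dye signal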
Target sequence (O60755 1-299 limits assumed): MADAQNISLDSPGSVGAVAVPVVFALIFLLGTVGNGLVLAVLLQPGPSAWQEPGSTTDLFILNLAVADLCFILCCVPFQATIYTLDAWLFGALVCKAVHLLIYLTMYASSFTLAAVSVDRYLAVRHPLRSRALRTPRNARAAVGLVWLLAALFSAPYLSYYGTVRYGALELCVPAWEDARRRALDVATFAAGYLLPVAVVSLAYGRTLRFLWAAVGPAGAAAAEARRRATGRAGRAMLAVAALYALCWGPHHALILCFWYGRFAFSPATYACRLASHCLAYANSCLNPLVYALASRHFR
CHO parental Ca = counter-screen: ATP calcium response change in parental CHO cells; parental CHO-K1, ATP-induced calcium, Fluo-8 fluorescence; inhibition, % at 5.6 µM; 330,000 tested, 0.63% active;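 active = inhibition above that plate's mean sample inhibition plus 3 SD, cut at about 26% in these data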
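test system = CHO parental line | reagent = ATP stimulus | measured by = intracellular calcium via Fluo-8 no-wash fluorescent dye | control set = ATP and no-ATP DMSO wells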
OX1R antag-1 = antagonists of human orexin 1 receptor; O43613; CHO/OX1R cells, Fluo-8 calcium fluorescence, orexin A; inhibition, % at 5 µM; 330,000 tested, 0.43% active;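 active = inhibition above its plate's threshold, mean inhibition of all tested compounds on the plate plus 3 SD, cut at about 37% in these data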
OX1R antag-2 = blocks the human orexin 1 receptor. OX1R-expressing cells, FRET antagonist read-out. inhibition, % at 6.6 µM. 330,000 tested, 1.8% active. AID 485270; in the data active = inhibition mostly above about 38%, no sharp cut-off; inactive = mostly below about 40%
GPR7 antagonist = blocks human GPR7 receptor signaling. GPR7-expressing cells, fluorescence antagonist assay. inhibition, % at 4.4 µM. 290,000 tested, 1.1% active. AID 1861; in the data active = inhibition above about 16%, passing the limit was not always enough;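 note: cells stimulated with the agonist NPW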
Target sequence (P48145 whole entry, looked up): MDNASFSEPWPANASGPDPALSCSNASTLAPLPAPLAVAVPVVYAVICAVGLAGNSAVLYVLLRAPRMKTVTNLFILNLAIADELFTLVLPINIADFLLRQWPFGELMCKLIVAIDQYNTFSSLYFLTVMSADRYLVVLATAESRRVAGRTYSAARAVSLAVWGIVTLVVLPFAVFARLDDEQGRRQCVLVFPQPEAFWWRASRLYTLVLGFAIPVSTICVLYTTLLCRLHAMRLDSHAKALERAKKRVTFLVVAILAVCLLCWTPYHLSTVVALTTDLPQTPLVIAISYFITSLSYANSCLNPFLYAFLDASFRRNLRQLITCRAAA
GPR7 antag cf = human GPR7 antagonism, confirmation assay. shares compounds with GPR7 antagonist. 2,400 tested, 52% active. inhibition, % at 4.4 µM. GPR7-expressing cells, calcium fluorescence antagonist mode; in the data active = inhibition above about 24%;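 note: stimulated with the GPR7 agonist NPW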
MCHR1 antag = MCHR1 (human) antagonism in GPR7 counter-screen | shares compounds with GPR7 antagonist | MCHR1-expressing cells, fluorescence antagonist assay | inhibition, % at 4.4 µM | 2,400 tested, 62% active | AID 2148; in the data active = inhibition above about 22%
Large screens that a line does not name were inactive (follow-up assays come after a bar, where shown). Shown are actives, neighbours in structure and some others; about 3.1% of the full set was active somewhere.

COc1ccc(N(C)S(=O)(=O)c2cccc(C(=O)N(C)Cc3ccc(C)o3)c2)cc1	GPR7 antagonist 24.6 | GPR7 antag cf 30.6 | MCHR1 antag 25.6
Cc1ccc(NC(=O)c2nc(S(=O)(=O)Cc3ccccc3)ncc2Cl)cc1	CHO parental Ca 39, GPR7 antagonist 35 | GPR7 antag cf 60 | MCHR1 antag 98
COC(=O)c1cccc(NC(=O)NC(=O)c2ccc(Cl)cc2)c1	none
O=S(=O)(c1ccc2oc3ccc(S(=O)(=O)N4CCCCC4)cc3c2c1)N1CCCCC1	none
COc1ccccc1Nc1c([N+](=O)[O-])cncc1[N+](=O)[O-]	none
O=[N+]([O-])c1ccc(NCCNS(=O)(=O)c2ccccc2)cc1	GPR7 antagonist 25 | GPR7 antag cf 28 | MCHR1 antag 32
FC(F)(F)c1ccccc1Cc1c(-c2ccc(Cl)cc2)nc2c3ccccc3ccn12	none (no result: CHO parental Ca, OX1R antag-1, OX1R antag-2, GPR7 antagonist)
COc1ccccc1N1C(=O)C2C(c3ccc(F)cc3)NN(C(=O)c3ccc(C)cc3)C2C1=O (centres undefined)	none
CC(=O)Nc1ccc(S(=O)(=O)N2CCCN(c3nc(C)cc(C)c3C#N)CC2)cc1	none
CC1CCN(c2ccccc2NC(=O)c2ccc(Br)o2)CC1	none
O=C(COc1cccc(NC(=O)c2cccc([N+](=O)[O-])c2)c1)c1ccc(F)cc1	GPR7 antagonist 29 | GPR7 antag cf 35 | MCHR1 antag 70
CC(Sc1nnc2ccccn12)C(N)=O (centres undefined)	GPR7 antagonist 25.1 | GPR7 antag cf inactive | MCHR1 antag inactive
CCc1ccccc1NC(=O)CSc1nc2ccccc2nc1N1CCOCC1	GPR7 antagonist 26 (no result: GalR3 antagonist) | GPR7 antag cf 34 | MCHR1 antag 31
CC(=O)c1ccc(NC(=O)CSc2ccc(-c3sc(C)nc3C)nn2)cc1	GPR7 antagonist 26 | GPR7 antag cf 43 | MCHR1 antag 76
Cc1ccc(N(C(=O)c2csnn2)C(C(=O)NC2CCCC2)c2ccncc2)c(C)c1 (centres undefined)	GPR7 antagonist 40.6 | GPR7 antag cf inactive | MCHR1 antag inactive
Cc1cc(C(C)(C)C)cc(C)c1Cn1c2[n+](c3ccc(C(F)(F)F)cc31)CCCCC2	GPR7 antagonist 33 | GPR7 antag cf 29 | MCHR1 antag 32
N=c1c(C(=O)NCc2ccc(F)cc2)cc2c(=O)n3ccccc3nc2n1CC1CCCO1 (centres undefined)	OX1R antag-2 72, GPR7 antagonist 22 | GPR7 antag cf 26 | MCHR1 antag inactive
O=C(O)c1ccc(NCc2ccncc2)cc1	none
CC(=O)N=C1SC2CS(=O)(=O)CC2N1c1cccc(Cl)c1Cl (centres undefined)	none
COC(=O)[C@@H](NS(=O)(=O)c1cc(Br)ccc1Br)C(C)C	none (no result: CHO parental Ca, OX1R antag-1, OX1R antag-2, GPR7 antagonist)
Cc1ncsc1CCOC(=O)c1cccc([N+](=O)[O-])c1	GPR7 antagonist 22 | GPR7 antag cf inactive | MCHR1 antag 34
C=CCn1cnc2c(nnn2-c2ccc(C)c(C)c2)c1=O	none
CN(C)S(=O)(=O)c1cccc(NC(=O)CNc2cccc(S(=O)(=O)N3CCCCC3)c2)c1	none (no result: CHO parental Ca, OX1R antag-1, OX1R antag-2, GPR7 antagonist)
CCCCCCCOC(=O)C[N+](C)(C)CCOC1CC2CCC1(C)C2(C)C (centres undefined)	GPR7 antagonist 27.8 (no result: CHO parental Ca, OX1R antag-1, OX1R antag-2) | GPR7 antag cf 66.9 | MCHR1 antag 86.7
C=CCc1cccc(Cl)c1OCCCNC1CCCC1	GPR7 antagonist 30 | GPR7 antag cf 31 | MCHR1 antag 21
COc1cccc(C(=O)COc2cccc(NC(=O)c3cccc([N+](=O)[O-])c3)c2)c1	GPR7 antagonist 29 | GPR7 antag cf 29 | MCHR1 antag 69
Cc1cc(=O)oc2cc(OCc3nnc(-c4ccccc4Br)o3)ccc12	GPR7 antagonist 31 | GPR7 antag cf inactive | MCHR1 antag 25
O=C(Nc1cccc(F)c1)Nc1cccc(Cl)c1	GPR7 antagonist 34.5 | GPR7 antag cf 39.6 | MCHR1 antag 55.3
COC(=O)c1cc(NC(=O)c2ccc(-c3ccccc3)cc2)ccc1Cl	none
CCC(C)NCCOCCOc1ccc(Cl)c(C)c1C (centres undefined)	GPR7 antagonist 21 | GPR7 antag cf 24 | MCHR1 antag 25
Nc1cccnc1Oc1ccc(F)cc1F	none
COc1ccc(C2C(Oc3ccccc3C)C(=O)N2Cc2ccc(F)cc2)cc1OC (centres undefined)	GPR7 antagonist 27.9 | GPR7 antag cf inactive | MCHR1 antag inactive
CCOC(=O)c1c2c3c(cccc3n(C)c1=O)C(=O)c1ccccc1-2	none
COc1ccc(Oc2c(Cl)cnn(-c3ccc(C)cc3)c2=O)cc1	GPR7 antagonist 32 | GPR7 antag cf 63 | MCHR1 antag inactive
O=C(COC(=O)c1ccc(O)cc1)NCCc1c[nH]c2ccccc12	none (no result: GPR7 antagonist)
CCc1ccc(N2C(=O)CN(Cc3ccccc3)C2=S)cc1	GPR7 antagonist 39 | GPR7 antag cf inactive | MCHR1 antag inactive
CCC(C)NCCOCCOc1ccc(Cl)c2ccccc12 (centres undefined)	GPR7 antagonist 71 | GPR7 antag cf 50 | MCHR1 antag 53
C/C(Cn1cnc([N+](=O)[O-])n1)=N\NC(=O)c1ccccc1	none
Cc1cccc(N2CC(C(=O)OCC(=O)c3ccc(OC(=O)c4cccs4)cc3)CC2=O)c1C (centres undefined)	GPR7 antagonist 30 | GPR7 antag cf inactive | MCHR1 antag 58
CCN1C(=O)/C(=C/c2ccc(OC)c(OC)c2)N=C1SCC(=O)NCc1ccco1	none
CC(C)=CCN1CCN(Cc2coc3ccc(C)cc3c2=O)CC1CCO (centres undefined)	none
CN(C)CCCN(C(=O)c1ccc(S(=O)(=O)N2CCc3ccccc3C2)cc1)c1nc2ccc(F)cc2s1	GPR7 antagonist 46.0 | GPR7 antag cf 76.5 | MCHR1 antag 63.5
O=C(CN1CCN(S(=O)(=O)c2ccc(F)c(Cl)c2)CC1)N1CCNC1=O	none (no result: GPR7 antagonist)
CCc1ccccc1NC(=O)c1ccc(CN2CCC(Cc3ccccc3)CC2)cc1	none
COc1cc(NC(=O)CNc2cccc(S(=O)(=O)N3CCCC3)c2)cc(OC)c1	GPR7 antagonist 31.0 | GPR7 antag cf inactive | MCHR1 antag inactive
COC(=O)Nc1ccc(SCC(=O)c2cccc([N+](=O)[O-])c2)cc1	GPR7 antagonist 23 | GPR7 antag cf inactive | MCHR1 antag 60
CC(C)(C)C(=O)c1c(N)[nH]c(C(=O)c2ccccc2)c1-c1c(F)cccc1F	none (no result: CHO parental Ca, OX1R antag-1, OX1R antag-2, GPR7 antagonist)
CCOc1cccc(/C=C(/C#N)c2nc3ccccc3[nH]2)c1OCC(=O)O	none
CC(C)c1cccc(C(C)C)c1NC(=O)CNCc1ccccc1F	GPR7 antagonist 21.9 | GPR7 antag cf 29.8 | MCHR1 antag 32.5

Screening results from PubChem BioAssay.
